Laboratory results taken from ChEMBL document CHEMBL3616442, “Unconventional Knoevenagel-type indoles: Synthesis and cell-based studies for the identification of pro-apoptotic agents” (Eur J Med Chem, 2015).

Experiments:
[1] = test system: OVCAR-8; assay: Growth inhibition of human OVCAR8 cells after 48 hrs by sulforhodamine B assay; format: functional; conditions: OVCAR-8, 48 h
[2] = test system: OVCAR-4; assay: Growth inhibition of human OVCAR4 cells after 48 hrs by sulforhodamine B assay; format: functional; conditions: OVCAR-4, 48 h
Procedure, shortened: (§1)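 NCI 60-cell-line screen. Compounds tested at five 10-fold dilutions from 10^-4 to 10^-8 M. Cells exposed for the last 48 h of a 72 h incubation, growth estimated by sulforhodamine B protein assay. GI50 is the concentration giving 50% growth inhibition. Values beyond the tested range are expressed as greater or lesser than the extreme concentration.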

[3] = test system: U-251; assay: Growth inhibition of human U251 cells after 48 hrs by sulforhodamine B assay; format: functional; conditions: U-251, 48 h
[4] = test system: CCRF-CEM; assay: Growth inhibition of human CCRF-CEM cells after 48 hrs by sulforhodamine B assay; format: functional; procedure, shortened: as §1
[5] = test system: M14; assay: Growth inhibition of human M14 cells after 48 hrs by sulforhodamine B assay; format: functional; conditions: M14, 48 h; procedure, shortened: as §1
[6] = test system: IGROV-1; assay: Growth inhibition of human IGROV1 cells after 48 hrs by sulforhodamine B assay; format: functional; conditions: IGROV-1, 48 h; procedure, shortened: as §1
[7] = test system: A498; assay: Growth inhibition of human A498 cells after 48 hrs by sulforhodamine B assay; format: functional; conditions: A498, 48 h; procedure, shortened: as §1
[8] = test system: NCI-H522; assay: Growth inhibition of human NCI-H522 cells after 48 hrs by sulforhodamine B assay; format: functional; conditions: NCI-H522, 48 h; procedure, shortened: as §1
[9] = test system: SNB-75; assay: Growth inhibition of human SNB75 cells after 48 hrs by sulforhodamine B assay; format: functional; conditions: SNB-75, 48 h
[10] = test system: SF-268; assay: Growth inhibition of human SF268 cells after 48 hrs by sulforhodamine B assay; format: functional; conditions: SF-268, 48 h
[11] = Growth inhibition of human RXF393 cells after 48 hrs by sulforhodamine B assay; format: functional; conditions: RXF 393, 48 h
[12] = test system: HT-29; assay: Growth inhibition of human HT-29 cells after 48 hrs by sulforhodamine B assay; format: functional; conditions: HT-29, 48 h; procedure, shortened: as §1
[13] = test system: A549; assay: Growth inhibition of human A549 cells after 48 hrs by sulforhodamine B assay; format: functional; conditions: A549, 48 h; procedure, shortened: as §1
[14] = test system: MDA-MB-468; assay: Growth inhibition of human MDA-MB-468 cells after 48 hrs by sulforhodamine B assay; format: functional; conditions: MDA-MB-468, 48 h; procedure, shortened: as §1
[15] = Growth inhibition of human HOP92 cells after 48 hrs by sulforhodamine B assay; format: functional; conditions: HOP-92, 48 h; procedure, shortened: as §1
[16] = test system: SW-620; assay: Growth inhibition of human SW620 cells after 48 hrs by sulforhodamine B assay; format: functional; conditions: SW-620, 48 h
[17] = test system: OVCAR-5; assay: Growth inhibition of human OVCAR5 cells after 48 hrs by sulforhodamine B assay; format: functional; conditions: OVCAR-5, 48 h
[18] = test system: 786-0; assay: Growth inhibition of human 786-0 cells after 48 hrs by sulforhodamine B assay; format: functional; conditions: 786-0, 48 h; procedure, shortened: as §1
[19] = test system: MDA-MB-435; assay: Growth inhibition of human MDA-MB-435 cells after 48 hrs by sulforhodamine B assay; format: functional; conditions: MDA-MB-435, 48 h; procedure, shortened: as §1
[20] = test system: UACC-257; assay: Growth inhibition of human UACC257 cells after 48 hrs by sulforhodamine B assay; format: functional; conditions: UACC-257, 48 h
[21] = test system: SK-MEL-28; assay: Growth inhibition of human SK-MEL-28 cells after 48 hrs by sulforhodamine B assay; format: functional; conditions: SK-MEL-28, 48 h
[22] = test system: HCT-116; assay: Growth inhibition of human HCT116 cells after 48 hrs by sulforhodamine B assay; format: functional; conditions: HCT-116, 48 h; procedure, shortened: as §1
[23] = Growth inhibition of human EKVX cells after 48 hrs by sulforhodamine B assay; format: functional; procedure, shortened: as §1
[24] = test system: SK-MEL-5; assay: Growth inhibition of human SK-MEL-5 cells after 48 hrs by sulforhodamine B assay; format: functional; conditions: SK-MEL-5, 48 h
[25] = test system: NCI-H322M; assay: Growth inhibition of human NCI-H322M cells after 48 hrs by sulforhodamine B assay; format: functional; procedure, shortened: as §1
[26] = test system: HCT-15; assay: Growth inhibition of human HCT15 cells after 48 hrs by sulforhodamine B assay; format: functional; conditions: HCT-15, 48 h; procedure, shortened: as §1
[27] = test system: T47D; assay: Growth inhibition of human T47D cells after 48 hrs by sulforhodamine B assay; format: functional
[28] = Growth inhibition of human BT549 cells after 48 hrs by sulforhodamine B assay; format: functional; conditions: BT-549, 48 h; procedure, shortened: as §1
[29] = test system: NCI-H226; assay: Growth inhibition of human NCI-H226 cells after 48 hrs by sulforhodamine B assay; format: functional; conditions: NCI-H226, 48 h; procedure, shortened: as §1
[30] = test system: HL-60(TB); assay: Growth inhibition of human HL-60(TB) cells after 48 hrs by sulforhodamine B assay; format: functional; conditions: HL-60, 48 h
Procedure, shortened: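 NCI 60-cell-line screen, HL-60(TB) included. Compound given at five 10-fold dilutions from 10^-4 to 10^-8 M. Cells exposed for the last 48 h of a 72 h incubation. Growth or viability estimated by sulforhodamine B protein assay. GI50 is the concentration giving 50% growth inhibition. Values outside the tested range are reported as greater or less than the highest or lowest concentration.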

[31] = test system: K562; assay: Growth inhibition of human K562 cells after 48 hrs by sulforhodamine B assay; format: functional; conditions: K562, 48 h; procedure, shortened: as §1
[32] = Growth inhibition of human NCI-ADR-RES cells after 48 hrs by sulforhodamine B assay; format: functional; procedure, shortened: as §1
[33] = Growth inhibition of human SF539 cells after 48 hrs by sulforhodamine B assay; format: functional; conditions: SF-539, 48 h
[34] = Growth inhibition of human Hs 578T cells after 48 hrs by sulforhodamine B assay; format: functional; procedure, shortened: as §1
[35] = test system: KM12; assay: Growth inhibition of human KM12 cells after 48 hrs by sulforhodamine B assay; format: functional; conditions: KM12, 48 h; procedure, shortened: as §1
[36] = test system: SNB-19; assay: Growth inhibition of human SNB19 cells after 48 hrs by sulforhodamine B assay; format: functional; conditions: SNB-19, 48 h
[37] = test system: HOP-62; assay: Growth inhibition of human HOP62 cells after 48 hrs by sulforhodamine B assay; format: functional; conditions: HOP-62, 48 h; procedure, shortened: as §1
[38] = Growth inhibition of human LOXIMVI cells after 48 hrs by sulforhodamine B assay; format: functional; conditions: LOX IMVI; procedure, shortened: as §1
[39] = test system: NCI-H460; assay: Growth inhibition of human NCI-H460 cells after 48 hrs by sulforhodamine B assay; format: functional; conditions: NCI-H460, 48 h; procedure, shortened: as §1
[40] = Growth inhibition of human SF295 cells after 48 hrs by sulforhodamine B assay; format: functional; conditions: SF-295, 48 h
[41] = test system: MT4; assay: Antiproliferative activity against human MT4 cells after 96 hrs by MTT assay; format: functional, cell-based; conditions: MT4, 96 h
Procedure, shortened: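 Exponentially growing MT-4 cells (CD4+ human T-cells carrying integrated HTLV-1 genome), seeded at 1×10^5 cells/mL in RPMI-1640 with 10% FCS and antibiotics. Serial dilutions of compound (DMSO stock 100 mM, diluted in medium), 37 °C, 5% CO₂, 96 h. Viability read by MTT. 50% inhibition versus untreated controls by linear regression. Mean ± SD of three independent determinations.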

[42] = test system: OVCAR-3; assay: Growth inhibition of human OVCAR3 cells after 48 hrs by sulforhodamine B assay; format: functional; conditions: OVCAR-3, 48 h; procedure, shortened: as §1

COc1ccc(-c2[nH]c3ccccc3c2C=C(C#N)C#N)cc1
GI50 [1]: 1200 nM
GI50 [2]: 798 nM
GI50 [3]: 483 nM
GI50 [4]: 352 nM
GI50 [5]: 295 nM
GI50 [6]: 1400 nM
GI50 [7]: 458 nM
GI50 [8]: 798 nM
GI50 [9]: 418 nM
GI50 [10]: 709 nM
GI50 [11]: 518 nM
GI50 [12]: 354 nM
GI50 [13]: 700 nM
GI50 [14]: 418 nM
GI50 [15]: 1200 nM
GI50 [16]: 440 nM
GI50 [17]: 1800 nM
GI50 [18]: 720 nM
GI50 [19]: 128 nM
GI50 [20]: 424 nM
GI50 [21]: 1200 nM
GI50 [22]: 411 nM
GI50 [23]: 656 nM
GI50 [24]: 350 nM
GI50 [25]: 490 nM
GI50 [26]: 593 nM
GI50 [27]: 481 nM
GI50 [28]: 769 nM
GI50 [29]: 1100 nM
GI50 [30]: 271 nM
GI50 [31]: 343 nM
GI50 [32]: 343 nM
GI50 [33]: 263 nM
GI50 [34]: 241 nM
GI50 [35]: 374 nM
GI50 [36]: 1800 nM
GI50 [37]: 1200 nM
GI50 [38]: 1800 nM
GI50 [39]: 359 nM
GI50 [40]: 336 nM
EC50 [41]: 300 nM
GI50 [42]: 265 nM

CC(=O)/C(=C\c1c(-c2ccccc2)[nH]c2ccccc12)S(C)(=O)=O
GI50 [1]: 5200 nM
GI50 [2]: 3800 nM
GI50 [3]: 2900 nM
GI50 [4]: 4700 nM
GI50 [5]: 1600 nM
GI50 [6]: 8300 nM
GI50 [7]: 3900 nM
GI50 [8]: 3600 nM
GI50 [9]: 1500 nM
GI50 [10]: 4200 nM
GI50 [11]: 2600 nM
GI50 [12]: 1600 nM
GI50 [13]: 7300 nM
GI50 [14]: 1800 nM
GI50 [15]: 3800 nM
GI50 [16]: 2100 nM
GI50 [17]: 16100 nM
GI50 [18]: 3500 nM
GI50 [19]: 415 nM
GI50 [20]: 43800 nM
GI50 [21]: 3300 nM
GI50 [22]: 2900 nM
GI50 [23]: 6400 nM
GI50 [24]: 1900 nM
GI50 [25]: 9600 nM
GI50 [26]: 2000 nM
GI50 [27]: 2300 nM
GI50 [28]: 2400 nM
GI50 [29]: 27100 nM
GI50 [30]: 2600 nM
GI50 [31]: 679 nM
GI50 [32]: 2100 nM
GI50 [33]: 1900 nM
GI50 [34]: 1600 nM
GI50 [35]: 2100 nM
GI50 [36]: 3400 nM
GI50 [37]: 12100 nM
GI50 [38]: 3400 nM
GI50 [39]: 2800 nM
GI50 [40]: 3900 nM
EC50 [41]: 500 nM
GI50 [42]: 2300 nM
